# Bim-Mcl-1 – inhibitors of Bim peptide binding to Mcl-1, primary screen, biochemical, bead-based flow cytometry, multiplex. Bim peptide-Mcl-1 binding. inhibition, % at 10 µM. 190,000 compounds, 0.1% hits. AID 1009, 2008; in the data active means inhibition above about 40%;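 further: 0% = no compound tracer wells and 100% = peptide blocker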
# Target sequence (Q07820 whole entry, looked up): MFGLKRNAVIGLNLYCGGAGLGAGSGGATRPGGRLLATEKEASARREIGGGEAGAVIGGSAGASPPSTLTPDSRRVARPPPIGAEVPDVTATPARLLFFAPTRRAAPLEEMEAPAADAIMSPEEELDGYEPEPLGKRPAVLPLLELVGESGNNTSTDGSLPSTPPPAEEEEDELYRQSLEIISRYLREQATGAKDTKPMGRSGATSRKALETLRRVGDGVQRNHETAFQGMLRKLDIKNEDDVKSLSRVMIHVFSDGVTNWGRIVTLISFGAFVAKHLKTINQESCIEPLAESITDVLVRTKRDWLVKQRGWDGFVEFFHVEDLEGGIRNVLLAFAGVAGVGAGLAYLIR
# Mcl1 Noxa PPI – Mcl-1/Noxa binding inhibitors, primary screen, biochemical, TR-FRET, 1536-well | Induced myeloid leukemia cell differentiation protein Mcl-1 (Homo sapiens), Q07820 | TR-FRET Mcl-1/Noxa peptide binding, 2 h | inhibition, % at 21.7 µM | 220,000 compounds, 1.5% hits;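 active means compounds that cut the protein-peptide binding signal by more than 50% relative to plate controls in a single-dose test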;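 further: His-tagged Mcl-1 with rhodamine Noxa BH3 peptide and terbium anti-His antibody; 0% = Mcl-1 plus Noxa peptide wells and 100% = peptide-only wells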
# MCL1-BIM inh – inhibitors of MCL1 binding to BIM-BH3, primary screen, biochemical, fluorescence polarization | inhibition, % at 10.9 µM | 320,000 compounds, 0.68% hits | GST-MCL1 / FITC-Bim-BH3 fluorescence polarization;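 active means inhibition above the mean inhibition of all tested compounds plus 3 SD, set per campaign, cut at about 40% in these data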;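 further: 0% = DMSO wells and 100% = unlabeled Bim-BH3 peptide control; higher means more loss of mP so more displacement of Bim peptide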
# Pemphigus Ab inh – inhibitors of pemphigus antibody binding to DSG3, primary screen, biochemical, bead-based, flow cytometry, scFv-GFP | Desmoglein-3 (Homo sapiens), P32926 | DSG3-coupled beads, scFv-anti-DSG3-GFP binding; hits give low values | binding (percent of control), % at 10 µM | 310,000 compounds, 0.48% hits | AID 588358, 2011;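 active means binding more than 3 SD below its plate's average and above zero; inconclusive means below that plate limit but binding exactly zero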;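 further: hits lower antibody fragment binding to DSG3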
# T cell modulator – modulators of CD8 T cell-vesicle binding, primary screen, mouse 2C CD8+ T cells, flow cytometry; 2C CD8+ T cell-vesicle binding; hits give low values; response (vesicle binding), % at 7 µM; 330,000 compounds, 0.068% hits; AID 2052, 2009;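 active means response, share of CD8 T cells binding vesicles, and their 90th percentile fluorescence all below set limits, cut at about 80% in these data, passing the limit was not always enough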;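 further: values below 100% mean blocked vesicle binding to the CD8+ T cells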
#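 Material: murine 2C transgenic CD8+ T lymphocytes / Also added: QL9-peptide-loaded Drosophila micro-vesicles bearing Ld, ICAM-1 and B7-1 / Schedule: binding step 1.5 h, 37 °C, antibody labelling 20 min, ice / Signal: flow cytometry, PE anti-B7-1 (FL2) versus Alexa647 anti-CD8 (FL8), PFA-fixed / Evaluation: percent CD8+ FL2 mean versus row control / Benchmarks: naked versus QL9-loaded vesicles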
# Mcl1-Bid inh – Mcl-1/Bid binding inhibitors, primary screen, biochemical, TR-FRET, 1536-well. TR-FRET Mcl-1/Bid-Dy647 peptide binding. inhibition, % at 21.7 µM. 220,000 compounds, 0.97% hits;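 active means compounds that cut the binding signal by more than half at the single screening dose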;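 further: His-tagged Mcl-1 with europium anti-His antibody binding Bid BH3 peptide; 0% = Mcl-1 plus peptide wells and 100% = peptide-only wells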
# * = called active by the depositor; i = inactive; ? = inconclusive; . = not tested or not shown. In the library only some 2.3% were active in any assay of this set; here they are far more common.
SMILES,Bim-Mcl-1,Mcl1 Noxa PPI,MCL1-BIM inh,Pemphigus Ab inh,T cell modulator,Mcl1-Bid inh
CC1CCN(C(c2ccc(N(C)C)cc2)c2nnnn2Cc2ccc(F)cc2)CC1 (centres undefined),-1,18,1,119,270,-49
CCN(c1ccc(F)cc1)S(=O)(=O)c1ccc2[nH]cc(C(=O)NCCCN3CCOCC3)c(=O)c2c1,0,31,1,99,997,32
O=C(c1ccc(Cl)cc1)C1C2C(=O)N(c3ccccc3)C(=O)C2C2CCCN21 (centres undefined),1,7,.,111,.,-81
Nc1ccccc1N=c1ssnc1Cl,-7,54*,.,99,.,-20
CSCc1nc2sc(C(=O)Nc3nc(C)cs3)c(C)c2c(=O)[nH]1,0,79*,-2,118,223,-23
CCO[C@@H]1OC(C(=O)N2CCN(Cc3ccccc3)CC2)=C[C@H](C2CC2)[C@H]1CCCO,-3,42,4,102,475,87*
O=C(Nc1ccccc1)OCCOc1ccccc1Br,.,.,.,69*,233,.
NC(=O)c1cc2ccccc2oc1=NCc1ccccc1,0,-14,6,.,372,12
Cc1ccc(S(=O)(=O)N2CCCOC2CNC(=O)C(=O)NCCc2ccco2)cc1 (centres undefined),.,.,.,82*,.,.
O=c1cc(N2CCN(c3ccccc3Cl)CC2)[nH]c(=O)n1Cc1ccc(F)cc1,.,-2,1,85,88,-25
COc1ccc(NS(=O)(=O)c2csc(C(N)=O)c2)cc1,.,.,-1,109,258,.
CC(=O)c1ccc(N2C(=O)C3C(C2=O)C(C(=O)c2ccc(Cl)cc2)N2CCCC32)cc1 (centres undefined),1,10,.,.,.,-91
Cc1nnc(NC(=O)c2sc3nc(-c4cccs4)cc(C(F)(F)F)c3c2N)s1,2,98*,8,133,715,45
CC(OC(=O)c1cccc(N2C(=O)c3ccccc3C2=O)c1)C(=O)Nc1ccc(N(C)C)cc1 (centres undefined),-4,76*,12,99,239,40
C=C(C)C(=O)Nc1ccc2c(c1)OCCOCCOCCO2,.,52*,-3,90,380,-34
Cc1cc(OCC(=O)Nc2c(C(C)C)cccc2C(C)C)no1,.,.,.,120,.,.
N#C/C(=C/c1ccc(N2CCCCCC2)o1)c1cccc(F)c1,-14,31,-123,173,313,-7
C=CCN1C(=O)C(Cc2ccc(Br)cc2)S/C1=N\N=C\c1ccco1 (centres undefined),-2,10,4,149,445,-4
Oc1ccc(NC(=S)N=Nc2c(O)[nH]c3ccc(Br)cc23)cc1,3,57*,.,105,.,-22
O=C(Nc1ccc2oc(=O)ccc2c1)c1ccc(-c2cccc([N+](=O)[O-])c2)o1,.,70*,24,103,179,80*
N#Cc1ccc(CN2CCN(C(=O)CNS(=O)(=O)c3ccc4c(c3)OCCCO4)CC2)cc1,.,.,7,.,403,.
O=C(c1coc(=O)c(Br)c1)N1CCC(C(O)(c2ccccc2)c2ccccc2)CC1,.,-14,7,115,535,-6
CCOc1ccc(CN(C)C(=O)c2cccc(S(=O)(=O)Nc3ccccc3OC)c2)cc1OC,.,.,.,97,.,.
O=C(O)c1cc(O)ccc1NC(=O)C(c1ccccc1)c1ccccc1,.,.,3,100,159,.
CN(C)CCCOc1cccc(Cl)c1,-4,26,2,101,207,33
SMILES,Bim-Mcl-1,Mcl1 Noxa PPI,MCL1-BIM inh,Pemphigus Ab inh,T cell modulator,Mcl1-Bid inh
CCNc1ccc(Br)cc(C(=O)/C=C/c2c(Cl)cccc2Cl)c1=O,3,102*,-50,89,921,46
Cc1ccccc1-c1n[nH]nc1C1=CC(=O)CC(C)(C)C1,.,.,.,105,.,.
O=S(=O)(O)c1cc(O)c2ccc(Nc3ccccc3)cc2c1,.,.,.,44*,.,.
COc1cc(/C=C2\SC(c3ccc(C)cc3)=NC2=O)cc(OC)c1O,-3,51*,-98,135,186,-23
COc1ccc(Cl)c(N2CCN(CCCNC(=O)Nc3ccc(C)cc3)CC2)c1,0,75*,6,?,238,4
Oc1ccc(C(c2nnnn2C2CCCC2)N2CCc3ccccc3C2)cc1 (centres undefined),1,25,11,116,478,-11
NNC(=O)c1oc2nc(-c3ccco3)cc(-c3ccco3)c2c1N,.,62*,-44,109,583,-105
Cc1ccc(OCCNC(=O)CNC(=O)c2ccc(Cl)c([N+](=O)[O-])c2)cc1,.,.,.,99,339,.
O=C(NCc1ccccc1)C(=O)Nc1nc(C23CC4CC(CC(C4)C2)C3)cs1,83*,-56,6,128,222,-49
Nc1c(C=C2C=CC(=O)C=C2)c(=O)nc2sc(CC(=O)N3CCCC3)nn12,.,.,-3,24,279,.
O=C(CCCN1C(=O)c2ccccc2C1=O)NCCCn1ccnc1,-1,19,3,100,307,82*
COc1ccccc1N1CSC2=C(C#N)C(c3ccc(SC)cc3)CC(=O)N2C1 (centres undefined),8,83*,-14,106,165,2
O=C(Nc1ccc(CN2CCOCC2)cc1)c1ccc(-c2cccc(Cl)c2)o1,-3,-8,4,101,448,-30
CCOc1cc(/C=N/NC(=O)Nc2ccccc2)ccc1O,5,25,3,108,134,-56
CC(Sc1nnc(N)s1)C(=O)Nc1ccc2c(c1)OCO2 (centres undefined),.,.,.,89*,.,.
O=C1NN(c2ccccc2)C(=O)/C1=C\c1ccc(-c2cc([N+](=O)[O-])ccc2O)o1,0,87*,.,97,.,-83
CC(=O)c1c(C)[nH]c(C(=O)NCCc2c[nH]c3ccccc23)c1C,.,.,5,112,672,.
Cc1ccc(-c2ccc(CCC(=O)O)n2NC(=O)c2cccs2)cc1,49*,-6,0,103,480,-40
C/C=C/c1ccc(OCCCNC(C)CC)c(OC)c1 (centres undefined),-4,8,-6,?,484,59*
COc1cccc(C2=CC(c3ccccc3)n3ncnc3N2)c1 (centres undefined),4,34,41*,.,628,-1
COc1ccc(C(=O)Nc2cccc(C)c2)cc1,0,12,5,102,124,-14
CN1CCc2nc3sc(C(=O)C45CC6CC(CC(C6)C4)C5)c(N)c3cc2C1,0,58*,28,111,304,85*

# Screening data (PubChem BioAssay)
